Laboratory results reported in ChEMBL document CHEMBL1123067, “Evaluation of the brain-specific delivery of radioiodinated (iodophenyl)alkyl-substituted amines coupled to a dihydropyridine carrier” (J Med Chem, 1985).

Assays:
Type in all cases: ADME, organism-based
Rattus norvegicus [1] = test: Distribution of radioactivity in kidney tissues of Sprague-Dawley rats after 15 min injecton by intravenously; 1.59-2.03; conditions: in vivo, iv, 0.25 h
Rattus norvegicus [2] = test: Distribution of radioactivity in liver tissues of Sprague-Dawley rats after 30 min injecton by intravenously; 1.57-1.66; conditions: in vivo, iv, 0.5 h
Rattus norvegicus [3] = test: Distribution of radioactivity in liver tissues of Sprague-Dawley rats after 5 min injecton by intravenously; 0.73-1.45; conditions: in vivo, iv
Rattus norvegicus [4] = test: Distribution of radioactivity in liver tissues of Sprague-Dawley rats after 60 min injecton by intravenously; 1.36-1.74; conditions: in vivo, iv, 1 h
Rattus norvegicus [5] = test: Distribution of radioactivity in kidney tissues of Sprague-Dawley rats after 30 min injecton by intravenously; 1.67-2.11; conditions: in vivo, iv, 0.5 h
Rattus norvegicus [6] = test: Distribution of radioactivity in kidney tissues of Sprague-Dawley rats after 5 min injecton by intravenously; 0.62-1.13; conditions: in vivo, iv
Rattus norvegicus [7] = test: Distribution of radioactivity in kidney tissues of Sprague-Dawley rats after 60 min injecton by intravenously; 0.99-1.24; conditions: in vivo, iv, 1 h
Rattus norvegicus [8] = test: Distribution of radioactivity in liver tissues of Sprague-Dawley rats after 15 min injecton by intravenously; 1.37-1.74; conditions: in vivo, iv, 0.25 h
Rattus norvegicus [9] = test: Distribution of radioactivity in lung tissues of Sprague-Dawley rats after 15 min injecton by intravenously; 0.77-0.86; conditions: in vivo, iv, 0.25 h
Rattus norvegicus [10] = test: Distribution of radioactivity in lung tissues of Sprague-Dawley rats after 30 min injecton by intravenously; 0.6-0.66; conditions: in vivo, iv, 0.5 h
Rattus norvegicus [11] = test: Distribution of radioactivity in lung tissues of Sprague-Dawley rats after 60 min injecton by intravenously; 0.36-0.44; conditions: in vivo, iv, 1 h
Rattus norvegicus [12] = test: Distribution of radioactivity in brain tissues of Sprague-Dawley rats after 5 min injecton by intravenously; 0.35-0.72; conditions: in vivo, iv
Method in brief: (§1)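 Female Sprague-Dawley rats, 10–12 weeks old (170–200 g), fed ad libitum. The ¹²⁵I-labelled agent was dissolved in minimal Me2SO, diluted with saline to a final 20% Me2SO, filtered (0.22 μm), and injected into a lateral tail vein under ether anaesthesia. Tissues were counted against samples of the injected solution and expressed as % injected dose/g (mean, range). Brain/blood ratio is from the means.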

Rattus norvegicus [13] = test: Distribution of radioactivity in brain tissues of Sprague-Dawley rats after 60 min injecton by intravenously; 0.05-0.06; conditions: in vivo, iv, 1 h; method in brief: as §1
Rattus norvegicus [14] = test: Distribution of radioactivity in heart tissues of Sprague-Dawley rats after 60 min injecton by intravenously; 0.22-0.29; conditions: in vivo, iv, 1 h
Rattus norvegicus [15] = test: Distribution of radioactivity in blood tissues of Sprague-Dawley rats after 60 min injecton by intravenously; 0.49-0.58; conditions: in vivo, iv, 1 h; method in brief: as §1
Rattus norvegicus [16] = test: Distribution of radioactivity in brain tissues of Sprague-Dawley rats after 15 min injecton by intravenously; 0.34-0.5; conditions: in vivo, iv, 0.25 h; method in brief: as §1
Rattus norvegicus [17] = test: Distribution of radioactivity in heart tissues of Sprague-Dawley rats after 15 min injecton by intravenously; 0.52-0.62; conditions: in vivo, iv, 0.25 h; method in brief: as §1
Rattus norvegicus [18] = test: Distribution of radioactivity in heart tissues of Sprague-Dawley rats after 30 min injecton by intravenously; 0.36-0.42; conditions: in vivo, iv, 0.5 h; method in brief: as §1
Rattus norvegicus [19] = test: Distribution of radioactivity in blood tissues of Sprague-Dawley rats after 15 min injecton by intravenously; 0.95-1.06; conditions: in vivo, iv, 0.25 h; method in brief: as §1
Rattus norvegicus [20] = test: Distribution of radioactivity in blood tissues of Sprague-Dawley rats after 30 min injecton by intravenously; 0.69-0.84; conditions: in vivo, iv, 0.5 h; method in brief: as §1
Rattus norvegicus [21] = test: Distribution of radioactivity in blood tissues of Sprague-Dawley rats after 5 min injecton by intravenously; 0.58-1.17; conditions: in vivo, iv; method in brief: as §1
Rattus norvegicus [22] = test: Distribution of radioactivity in heart tissues of Sprague-Dawley rats after 5 min injecton by intravenously; 0.39-0.74; conditions: in vivo, iv
Rattus norvegicus [23] = test: Distribution of radioactivity in brain tissues of Sprague-Dawley rats after 30 min injecton by intravenously; 0.18-0.36; conditions: in vivo, iv, 0.5 h; method in brief: as §1
Rattus norvegicus [24] = test: Distribution of radioactivity in lung tissues of Sprague-Dawley rats after 5 min injecton by intravenously; 0.54-1.07; conditions: in vivo, iv
Rattus norvegicus [25] = test: Distribution of radioactivity in kidney tissues of Sprague-Dawley rats after 30 min injection by intravenously; value ranges from 1.56-1.83; conditions: in vivo, iv, 0.5 h
Rattus norvegicus [26] = test: Distribution of radioactivity in liver tissues of Sprague-Dawley rats after 30 min injection by intravenously; value ranges from 1.77-2.08; conditions: in vivo, iv, 0.5 h
Rattus norvegicus [27] = test: Distribution of radioactivity in liver tissues of Sprague-Dawley rats after 5 min injection by intravenously; value ranges from 2.98-3.22; conditions: in vivo, iv
Rattus norvegicus [28] = test: Distribution of radioactivity in liver tissues of Sprague-Dawley rats after 60 min injection by intravenously; value ranges from 1.12-1.44; conditions: in vivo, iv, 1 h
Rattus norvegicus [29] = test: Distribution of radioactivity in lung tissues of Sprague-Dawley rats after 15 min injection by intravenously; value ranges from 1.05-1.5; conditions: in vivo, iv, 0.25 h
Rattus norvegicus [30] = test: Distribution of radioactivity in kidney tissues of Sprague-Dawley rats after 5 min injection by intravenously; value ranges from 3.18-4.74; conditions: in vivo, iv
Rattus norvegicus [31] = test: Distribution of radioactivity in kidney tissues of Sprague-Dawley rats after 60 min injection by intravenously; value ranges from 1.17-1.48; conditions: in vivo, iv, 1 h
Rattus norvegicus [32] = test: Distribution of radioactivity in liver tissues of Sprague-Dawley rats after 15 min injection by intravenously; value ranges from 2.43-2.92; conditions: in vivo, iv, 0.25 h
Rattus norvegicus [33] = test: Distribution of radioactivity in heart tissues of Sprague-Dawley rats after 15 min injection by intravenously; value ranges from 0.89-1.24; conditions: in vivo, iv, 0.25 h; method in brief: as §1
Rattus norvegicus [34] = test: Distribution of radioactivity in lung tissues of Sprague-Dawley rats after 30 min injection by intravenously; value ranges from 0.86-1.13; conditions: in vivo, iv, 0.5 h
Rattus norvegicus [35] = test: Distribution of radioactivity in lung tissues of Sprague-Dawley rats after 5 min injection by intravenously; value ranges from 1.35-1.74; conditions: in vivo, iv
Rattus norvegicus [36] = test: Distribution of radioactivity in lung tissues of Sprague-Dawley rats after 60 min injection by intravenously; value ranges from 0.61-0.86; conditions: in vivo, iv, 1 h
Rattus norvegicus [37] = test: Distribution of radioactivity in brain tissues of Sprague-Dawley rats after 60 min injection by intravenously; value ranges from 0.15-0.19; conditions: in vivo, iv, 1 h; method in brief: as §1
Rattus norvegicus [38] = test: Distribution of radioactivity in blood tissues of Sprague-Dawley rats after 60 min injection by intravenously; value ranges from 0.54-0.63; conditions: in vivo, iv, 1 h; method in brief: as §1
Rattus norvegicus [39] = test: Distribution of radioactivity in heart tissues of Sprague-Dawley rats after 60 min injection by intravenously; value ranges from 0.64-0.86; conditions: in vivo, iv, 1 h
Rattus norvegicus [40] = test: Distribution of radioactivity in kidney tissues of Sprague-Dawley rats after 15 min injection by intravenously; value ranges from 2.24-3.12; conditions: in vivo, iv, 0.25 h
Rattus norvegicus [41] = test: Distribution of radioactivity in brain tissues of Sprague-Dawley rats after 15 min injection by intravenously; value ranges from 0.20-0.25; conditions: in vivo, iv, 0.25 h; method in brief: as §1
Rattus norvegicus [42] = test: Distribution of radioactivity in brain tissues of Sprague-Dawley rats after 30 min injection by intravenously; value ranges from 0.17-0.20; conditions: in vivo, iv, 0.5 h; method in brief: as §1
Rattus norvegicus [43] = test: Distribution of radioactivity in blood tissues of Sprague-Dawley rats after 15 min injection by intravenously; value ranges from 0.97-1.12; conditions: in vivo, iv, 0.25 h; method in brief: as §1
Rattus norvegicus [44] = test: Distribution of radioactivity in blood tissues of Sprague-Dawley rats after 30 min injection by intravenously; value ranges from 0.73-0.85; conditions: in vivo, iv, 0.5 h; method in brief: as §1
Rattus norvegicus [45] = test: Distribution of radioactivity in blood tissues of Sprague-Dawley rats after 5 min injection by intravenously; value ranges from 1.38-1.5; conditions: in vivo, iv; method in brief: as §1
Rattus norvegicus [46] = test: Distribution of radioactivity in heart tissues of Sprague-Dawley rats after 5 min injection by intravenously; value ranges from 1.24-1.46; conditions: in vivo, iv
Rattus norvegicus [47] = test: Distribution of radioactivity in brain tissues of Sprague-Dawley rats after 5 min injection by intravenously; value ranges from 0.28-0.37; conditions: in vivo, iv; method in brief: as §1
[48] = Brain to blood ratio in Sprague-Dawley rats after 5 min injection by intravenously; conditions: rat, brain and blood, iv; method in brief: as §1
[49] = Brain to blood ratio in Sprague-Dawley rats after 60 min injection by intravenously; conditions: rat, brain and blood, iv; method in brief: as §1
[50] = Brain to blood ratio in Sprague-Dawley rats after 30 min injection by intravenously; conditions: rat, brain and blood, iv; method in brief: as §1
Rattus norvegicus [51] = test: Distribution of radioactivity in heart tissues of Sprague-Dawley rats after 30 min injection by intravenously; value ranges from 0.75-1.03; conditions: in vivo, iv, 0.5 h; method in brief: as §1
[52] = Brain to blood ratio in Sprague-Dawley rats after 15 min injection by intravenously; conditions: rat, brain and blood, iv; method in brief: as §1

Nc1ccc([125I])cc1
Distribution (Rattus norvegicus [1]): 1.81%
Distribution (Rattus norvegicus [2]): 1.6%
Distribution (Rattus norvegicus [3]): 1.16%
Distribution (Rattus norvegicus [4]): 1.6%
Distribution (Rattus norvegicus [5]): 1.8%
Distribution (Rattus norvegicus [6]): 0.97%
Distribution (Rattus norvegicus [7]): 1.12%
Distribution (Rattus norvegicus [8]): 1.57%
Distribution (Rattus norvegicus [9]): 0.81%
Distribution (Rattus norvegicus [10]): 0.62%
Distribution (Rattus norvegicus [11]): 0.39%
Distribution (Rattus norvegicus [12]): 0.58%
Distribution (Rattus norvegicus [13]): 0.06%
Distribution (Rattus norvegicus [14]): 0.24%
Distribution (Rattus norvegicus [15]): 0.54%
Distribution (Rattus norvegicus [16]): 0.43%
Distribution (Rattus norvegicus [17]): 0.57%
Distribution (Rattus norvegicus [18]): 0.39%
Distribution (Rattus norvegicus [19]): 0.99%
Distribution (Rattus norvegicus [20]): 0.77%
Distribution (Rattus norvegicus [21]): 0.94%
Distribution (Rattus norvegicus [22]): 0.63%
Distribution (Rattus norvegicus [23]): 0.27%
Distribution (Rattus norvegicus [24]): 0.86%

CN1C=CCC(C(=O)NCCc2ccc([125I])cc2)=C1
Distribution (Rattus norvegicus [25]): 1.72%
Distribution (Rattus norvegicus [26]): 1.89%
Distribution (Rattus norvegicus [27]): 3.1%
Distribution (Rattus norvegicus [28]): 1.24%
Distribution (Rattus norvegicus [29]): 1.2%
Distribution (Rattus norvegicus [30]): 4.19%
Distribution (Rattus norvegicus [31]): 1.28%
Distribution (Rattus norvegicus [32]): 2.63%
Distribution (Rattus norvegicus [33]): 1.08%
Distribution (Rattus norvegicus [34]): 0.97%
Distribution (Rattus norvegicus [35]): 1.48%
Distribution (Rattus norvegicus [36]): 0.66%
Distribution (Rattus norvegicus [37]): 0.17%
Distribution (Rattus norvegicus [38]): 0.57%
Distribution (Rattus norvegicus [39]): 0.72%
Distribution (Rattus norvegicus [40]): 2.54%
Distribution (Rattus norvegicus [41]): 0.22%
Distribution (Rattus norvegicus [42]): 0.18%
Distribution (Rattus norvegicus [43]): 1.03%
Distribution (Rattus norvegicus [44]): 0.77%
Distribution (Rattus norvegicus [45]): 1.42%
Distribution (Rattus norvegicus [46]): 1.37%
Distribution (Rattus norvegicus [47]): 0.32%
Kp at 5 min [48]: 0.22
Kp at 1 h [49]: 0.29
Kp at 0.5 h [50]: 0.23
Distribution (Rattus norvegicus [51]): 0.86%
Kp at 0.25 h [52]: 0.21
